Assay results reported in ChEMBL document CHEMBL5150043, “Discovery of Anthranilic Acid Derivatives as Difluoromethylornithine Adjunct Agents That Inhibit Far Upstream Element Binding Protein 1 (FUBP1) Function” (J Med Chem, 2022).

Columns and labels:
[1] = tested on: CHO-K1; assay: Inhibition of spermidine uptake in chinese hamster CHO-K1 cells assessed as decrease in cell growth by measuring cellular ATP content measured after 48 hrs in presence of DFMO and spermidine by ATPlite assay; conditions: Cricetulus griseus, CHO-K1, 48 h
[2] = Inhibition of spermidine uptake chinese hamster CHO-K1 cells assessed as decrease in cell growth by measuring cellular ATP content measured after 48 hrs in presence of DFMO and spermidine by ATPlite assay; assay type: functional, cell-based; conditions: Cricetulus griseus, CHO-K1, 48 h
[3] = tested on: CHO-K1; assay: Cytotoxicity against chinese hamster CHO-K1 cells assessed as decrease in cell viability measured after 48 hrs by ATPlite assay; assay type: toxicity, cell-based, Cricetulus griseus; conditions: cho-k1, 48 h
Outline: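 CHO-K1 cells dosed alone in 384-well format in parallel with Assays 1 and 2; MTC taken as highest concentration giving ≥90% relative growth versus untreated control; typical error ±10% (n = 3).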

[4] = tested on: L3.6pl; assay: Cytotoxicity against human L3.6pl cells assessed as cell viability measured after 72 hrs by ATPlite assay; assay type: toxicity, cell-based
Outline: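 L3.6pl human pancreatic cancer cells in 96-well format were exposed to compound alone for 72 h. Growth was expressed relative to an untreated control. MTC is the highest concentration with relative growth still >90%. […] Data come from two or more experiments, each run in triplicate (n ≥ 6).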

[5] = Cytotoxicity against human L3.6pl cells assessed as inhibition of cell growth measured after 72 hrs by ATPlite assay; assay type: toxicity, cell-based
[6] = Inhibition of spermidine uptake in human L3.6pl cells assessed as inhibition of cell growth by measuring cellular ATP content at MTC measured after 72 hrs in presence of DFMO and spermidine by ATPlite assay; assay type: functional
Outline: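 L3.6pl cells with DFMO and spermidine over 72 h, compound dosed up to its MTC; ECx = percentage effect at the MTC on scale between DFMO-only (50%) and DFMO + Spd (100%) controls; average of ≥2 experiments in triplicate (n ≥ 6).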

[7] = tested on: L3.6pl; assay: Inhibition of polyamine uptake in human L3.6pl cells assessed as inhibition of Ant44-induced toxicity by measuring cellular ATP content at MTC measured after 72 hrs in presence of Ant44 by ATPlite assay; assay type: functional
Outline: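 L3.6pl cells, Ant44 challenge over 72 h, compound dosed up to its MTC; ECx = percentage effect at the MTC on scale from Ant44-only (50% growth) to untreated (100%); average of ≥2 experiments in triplicate (n ≥ 6).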

Compound	EC50 [1]	EC50 [2]	MTC [3]	MTC [4]	IC50 at 72 h [5]	inhibition (INH) [6]	inhibition (INH) [7]
COc1ccc(CC(=O)Nc2ccc(N3CCN(c4cc(Cl)ccc4C)CC3)cc2C(=O)O)cc1	25 µM	32 µM	24 µM	–	–	–	–
COc1ccc(C(=O)Nc2ccc(N3CCN(c4ccccc4F)CC3)cc2C(=O)O)cc1	33 µM	–	25 µM	–	–	–	–
COc1ccccc1N1CCN(c2ccc(N3C(=O)CCC3=O)cc2[N+](=O)[O-])CC1	30 µM	–	27 µM	–	–	–	–
COc1ccc(C(=O)Nc2ccc(N3CCN(c4ccc(C(C)=O)cc4)CC3)cc2C(=O)O)cc1	21 µM	> 40 µM	20 µM	–	–	–	–
Cc1cccc(N2CCN(c3ccc(NC(=O)c4cccc(Cl)c4)c(C(=O)O)c3)CC2)c1C	8 µM	–	10 µM	–	–	–	–
CCOc1ccccc1N1CCN(c2ccc(NC(=O)c3ccc(OC)cc3)c(C(=O)O)c2)CC1	20 µM	–	37 µM	10 µM	> 20 µM	–	–
COc1ccccc1C(=O)Nc1ccc(N2CCN(c3cccc(C)c3C)CC2)cc1C(=O)O	23 µM	2 µM	28 µM	8 µM	22.9 µM	–	–
COc1ccc(C(=O)Nc2ccc(N3CCN(c4ccccc4OC)CC3)cc2C(=O)O)cc1	26 µM	9 µM	> 40 µM	6 µM	13.3 µM	8%	25%
Cc1ccc(C(=O)Nc2ccc(N3CCN(c4cc(Cl)ccc4C)CC3)c(C(=O)O)c2)cc1	5 µM	–	12 µM	–	–	–	–
COc1ccccc1C(=O)Nc1ccc(N2CCN(c3cc(Cl)ccc3C)CC2)cc1C(=O)O	21 µM	2 µM	19 µM	7 µM	29.1 µM	–	–
COc1ccc(C(=O)Nc2ccc(N3CCCN(c4ncccn4)CC3)cc2C(=O)O)cc1	–	12 µM	> 40 µM	25 µM	> 30 µM	–	–
COc1ccccc1C(=O)Nc1ccc(N2CCN(c3ccccn3)CC2)cc1	> 40 µM	> 40 µM	14 µM	10 µM	> 10 µM	–	–
COc1ccccc1N1CCN(c2ccc(NC(=O)c3ccccc3-c3cccs3)cc2C(=O)O)CC1	27 µM	> 40 µM	> 40 µM	–	–	–	–
Cc1cccc(N2CCN(c3ccc(NC(=O)c4ccccc4Cl)c(C(=O)O)c3)CC2)c1C	22 µM	–	26 µM	–	–	–	–
COC(=O)c1cc(CN2CCN(c3ccccn3)CC2)ccc1NC(=O)c1ccccc1OC	> 20 µM	> 20 µM	> 20 µM	–	–	–	–
COc1ccccc1C(=O)Nc1ccc(N2CCC(Oc3ccccc3)CC2)cc1C(=O)O	19 µM	32 µM	> 40 µM	10 µM	38.6 µM	45%	35%
COc1ccccc1C(=O)Nc1ccc(N2CCC(c3ccccc3)CC2)cc1C(=O)O	21 µM	18 µM	> 40 µM	9 µM	46.3 µM	–	–
COc1ccccc1C(=O)Nc1ccc(N2CCN(c3ccccn3)CC2)cc1C(=O)O	–	4 µM	21 µM	2 µM	> 100 µM	–	–
COc1ccc(C(=O)Nc2ccc(N3CCN(c4ccccc4Cl)CC3)cc2C(=O)O)cc1	27 µM	–	28 µM	90 µM	125 µM	2%	27%
CCN(CC)C(=O)CN1CCN(c2ccc(NC(=O)c3ccc(OC)cc3)c(C(=O)O)c2)CC1	> 40 µM	> 40 µM	28 µM	–	–	–	–
COC(=O)c1cc(N2CCN(c3cc(Cl)ccc3C)CC2)ccc1NC(=O)c1ccc(OC)cc1OC	> 40 µM	> 40 µM	> 40 µM	–	–	–	–
COc1ccc(C(=O)Nc2ccc(N3CCN(C4CCCCC4)CC3)cc2C(=O)O)cc1	> 40 µM	–	> 40 µM	–	–	–	–
O=C(Nc1ccc(N2CCN(c3ccccc3F)CC2)c(C(=O)O)c1)c1ccc(Cl)cc1	> 40 µM	–	> 40 µM	–	–	–	–
COc1ccc(C(=O)Nc2ccc(N3CCC(C(N)=O)CC3)cc2C(=O)O)cc1	> 40 µM	> 40 µM	22 µM	–	–	–	–
COc1ccc(C(=O)Nc2ccc(N3CCN(c4cc(Cl)ccc4C)CC3)cc2C(=O)O)c(OC)c1	> 40 µM	> 40 µM	> 40 µM	40 µM	61.6 µM	–	–
COc1ccccc1C(=O)Nc1ccc(N2CCN(Cc3ccccn3)CC2)cc1C(=O)O	10 µM	–	> 40 µM	10 µM	> 100 µM	–	–

Compound	EC50 [1]	EC50 [2]	MTC [3]	MTC [4]	IC50 at 72 h [5]	inhibition (INH) [6]	inhibition (INH) [7]
COc1ccc(C(=O)Nc2ccc(N3CCN(c4cccc(Cl)c4)CC3)cc2C(=O)O)cc1	17 µM	–	20 µM	–	–	–	–
COc1ccc(N2CCN(c3ccc(NC(=O)C4CCCCC4)cc3C#N)CC2)cc1	23 µM	> 40 µM	17 µM	–	–	–	–
COc1ccc(C(=O)Nc2ccc(N3CCN(c4ccccc4)CC3)cc2C(=O)O)cc1	15 µM	> 40 µM	17 µM	–	–	–	–
Cc1ccc(C)c(N2CCN(c3ccc(NC(=O)c4ccc(Cl)cc4)cc3C(=O)O)CC2)c1	> 40 µM	–	> 40 µM	–	–	–	–
COc1ccc(C(=O)Nc2ccc(N3CCC(N4CCCCC4)CC3)cc2C(=O)O)cc1	> 40 µM	–	> 40 µM	–	–	–	–
CCOC(=O)N1CCN(c2ccc(NC(=O)c3ccc(OC)cc3)c(C(=O)O)c2)CC1	> 40 µM	> 40 µM	34 µM	–	–	–	–
COCCNC(=O)CN1CCN(c2ccc(NC(=O)c3ccc(OC)cc3)c(C(=O)O)c2)CC1	> 40 µM	–	> 40 µM	–	–	–	–
COc1ccccc1C(=O)Nc1ccc(N2CCN(C(=O)c3ccccn3)CC2)cc1C(=O)O	> 40 µM	> 40 µM	> 40 µM	10 µM	> 10 µM	–	–
COc1ccccc1N1CCN(c2ccc(NC(=O)c3ccccc3)cc2C(=O)O)CC1	> 40 µM	–	> 40 µM	–	–	–	–
COc1ccc(C(=O)Nc2ccc(N3CCN(c4cccc(C)c4)CC3)cc2C(=O)O)cc1	16 µM	> 40 µM	22 µM	–	–	–	–
Cc1ccccc1CN1CCN(c2ccc(NC(=O)C(C)(C)C)cc2)CC1	2 µM	–	2 µM	10 µM	> 10 µM	15%	15%
COc1ccccc1C(=O)Nc1ccc(N2CCN(Cc3ccccc3)CC2)cc1C(=O)O	> 40 µM	> 40 µM	> 40 µM	10 µM	> 10 µM	–	–
Cc1ccc(CC(=O)Nc2ccc(N3CCN(c4ccccc4Cl)CC3)cc2C(=O)O)cc1	32 µM	16 µM	> 40 µM	–	–	–	–
COc1ccccc1N1CCN(c2ccc(NC(=O)c3ccccc3Cl)c(C(=O)O)c2)CC1	26 µM	16 µM	36 µM	–	–	–	–
COc1ccc(C(=O)Nc2ccc(N3CCN(c4cc(Cl)ccc4C)CC3)c(C(=O)O)c2)cc1	5 µM	–	14 µM	–	–	–	–
Cc1cccc(N2CCN(c3ccc(NC(=O)c4ccccc4F)cc3C(=O)O)CC2C)c1 (stereo not given)	> 40 µM	–	> 40 µM	–	–	–	–
COc1ccc(C(=O)Nc2ccc(N3CCN(c4ccc(OC)cc4)CC3)cc2C(=O)O)cc1	> 40 µM	> 40 µM	> 40 µM	–	–	–	–
O=C(Nc1ccc(N2CCN(C3CCCCC3)CC2)cc1C(=O)O)c1ccc(F)cc1	> 40 µM	–	> 40 µM	–	–	–	–
COc1ccccc1C(=O)Nc1ccc(N2CCN(CCCc3ccccc3)CC2)cc1C(=O)O	> 40 µM	> 40 µM	> 40 µM	10 µM	> 10 µM	–	–
Cc1ccc(C)c(N2CCN(c3ccc(N4C(=O)CC(c5ccccc5)C4=O)cc3[N+](=O)[O-])CC2)c1 (stereo not given)	27 µM	–	32 µM	–	–	–	–
COc1ccccc1C(=O)Nc1ccc(CN2CCN(c3ccccn3)CC2)cc1C(=O)O	> 40 µM	> 40 µM	> 40 µM	10 µM	> 10 µM	–	–
COC(=O)c1cc(N2CCN(c3cc(Cl)ccc3C)CC2)ccc1NC(=O)c1ccc(OC)cc1	> 40 µM	> 40 µM	> 40 µM	–	–	–	–
COC(=O)c1cc(N2CCN(c3cc(Cl)ccc3C)CC2)ccc1NC(=O)c1ccccc1OC	> 40 µM	> 40 µM	> 40 µM	–	–	–	–
Cc1ccccc1C(=O)Nc1ccc(N2CCN(c3cc(Cl)ccc3C)CC2)c(C(=O)O)c1	> 40 µM	> 40 µM	> 40 µM	–	–	–	–
COc1ccc(C(=O)Nc2ccc(N3CCC(c4cccc(C)c4)C3)cc2C(=O)O)cc1 (stereo not given)	> 40 µM	> 40 µM	> 40 µM	25 µM	39.9 µM	–	–
